Numbered stars: 1 amine (or outer) side, 2 acyl side, 3 side chain; on linkers, the order of the positions; unused ones are H or OH. Bridge positions count the residues as written; N and C are the ends. Square brackets hold non-standard residues; d marks the D form. Peptide text beside a SMILES is read from it. X1 = O=C(CC1(S[*:2])CCCCC1)[*:1]
Legend:
[1] = organism: Rattus norvegicus; assay: Effective dose of compound was determined for anti-vasopressor potency in rat; format: functional
How it was run: (§1)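 Intravenous vasopressor assay in phenoxybenzamine-treated rats under urethane anaesthesia, with the USP posterior pituitary reference standard as agonist. Each antagonist was given at two doses. The effective dose (nmol/kg) is the dose that cuts the response to 2x units of agonist to the response to 1x unit given before antagonist. It was interpolated on a log scale between the two doses.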

[2] = organism: Rattus norvegicus; assay: In vitro anti-oxytocic potency of compound in rat uterus in absence of Mg; format: functional; settings: read-out: pA2 (converted)
How it was run: (§2)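 Oxytocic antagonism on isolated rat uteri, with the USP posterior pituitary reference standard as agonist. Potency is expressed as a pA2 value.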

[3] = organism: Rattus norvegicus; assay: Effective dose of compound was determined for antiantidiuretic potency in rats; format: functional, Urine
How it was run: (§3)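 Antidiuretic assay in rats under ethanol anaesthesia, with the USP posterior pituitary reference standard as agonist, given intravenously. The standard was injected 20 min after antagonist, or 10 min for analogues without agonism. Two antagonist doses were used, and the effective dose (nmol/kg) was log-interpolated as the dose reducing the 2x-unit response to the 1x-unit response. In vivo pA2 = −log(effective dose/estimated volume of distribution).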

[4] = tested on: Rattus norvegicus; assay: (§4) In vivo anti-oxytocic potency of compound was determined in rat uterus; format: functional, organism-based; settings: read-out: pA2 (converted)
How it was run: (§5)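 Rat uterus in situ, with synthetic oxytocin as agonist. Two antagonist doses were used, and the effective dose (nmol/kg) was interpolated on a log scale as the dose reducing the 2x-unit response to the 1x-unit response.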

[5] = tested on: Rattus norvegicus; assay: The compound tested in vivo for anti-vasopressor potency in rats; format: functional, organism-based; settings: read-out: pA2 (converted); how it was run: as §1
[6] = tested on: Rattus norvegicus; assay: as §4; format: functional; how it was run: as §5
[7] = tested on: Rattus norvegicus; assay: In vivo antiantidiuretic potency of compound was determined in rats; format: functional, organism-based; settings: Urine, read-out: pA2 (converted); how it was run: as §3
[8] = organism: Rattus norvegicus; assay: In vitro anti-oxytocic potency of compound in rat uterus in presence of 0.5 mM of Mg; format: functional; settings: read-out: pA2 (converted); how it was run: as §2
[9] = Ratio of anti-vasopressor ED to antidiuretic ED was determined; format: functional, Urine
How it was run: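 Ratio computed as antivasopressor effective dose divided by antiantidiuretic effective dose. Both effective doses come from intravenous rat assays and are defined as the dose (nmol/kg) that reduces the 2x-unit agonist response to the 1x-unit response.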

[10] = Ratio of anti-oxytocic ED to antidiuretic ED was determined; format: functional, Urine
How it was run: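 Ratio computed as antioxytocic effective dose divided by antiantidiuretic effective dose. Both effective doses are defined as the dose (nmol/kg) that reduces the 2x-unit agonist response to the 1x-unit response.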

[11] = organism: Rattus norvegicus; assay: Effective dose of compound was determined for anti-vasopressor potency in rat; Weak agonist; format: functional, organism-based; settings: filed as partial agonist
[12] = organism: Rattus norvegicus; assay: Effective dose of compound was determined for antiantidiuretic potency in rats; Weak agonist; format: functional, organism-based; settings: Urine, filed as partial agonist
How it was run: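 Intravenous antidiuretic assay in rats under ethanol anesthesia. The agonist was the USP posterior pituitary reference standard, injected 20 min after the antagonist to allow recovery from initial antidiuretic responses. Antagonist was given at high and low doses. The effective dose (nmol/kg) reduces the response to 2x units of agonist to that of 1x unit given before antagonist, log-interpolated.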

CC[C@@H]1NC(=O)[C@H](Cc2ccccc2)NC(=O)[C@@H](Cc2ccccc2)NC(=O)CC2(CCCCC2)SSC[C@@H](C(=O)N2CCC[C@H]2C(=O)N[C@@H](CCCN=C(N)N)C(=O)NCC(N)=O)NC(=O)[C@H](CC(N)=O)NC1=O
ED [1]: 1.4 nM/kg
Kb [2]: 0.0186 µM
ED [3]: 0.77 nM/kg
Kb [4]: 0.0302 µM
Kb [5]: 0.02 µM
ED [6]: 2.4 nM/kg
Kb [7]: 0.011 µM

NC(=O)CC[C@@H]1NC(=O)[C@H](Cc2ccccc2)NC(=O)[C@@H](Cc2ccccc2)NC(=O)CC2(CCCCC2)SSC[C@@H](C(=O)N2CCC[C@H]2C(=O)N[C@@H](CCCN=C(N)N)C(=O)NCC(N)=O)NC(=O)[C@H](CC(N)=O)NC1=O [listing 1 of 2 here]
Kb [2]: 0.00257 µM
Kb [4]: 0.0562 µM
Kb [5]: 0.00447 µM
Kb [8]: 0.00372 µM
Kb [7]: 0.0617 µM

CC(C)[C@@H]1NC(=O)[C@H](Cc2ccccc2)NC(=O)[C@@H](Cc2ccccc2)NC(=O)CC2(CCCCC2)SSC[C@@H](C(=O)N2CCC[C@H]2C(=O)N[C@@H](CCCN=C(N)N)C(=O)NCC(N)=O)NC(=O)[C@H](CC(N)=O)NC1=O ([dF]FVNCPRG-NH2; linker N-5 via X1)
ED [1]: 0.58 nM/kg
ED ratio [9]: 0.9
ED [3]: 0.67 nM/kg
ED [6]: 8.9 nM/kg

NC(=O)CNC(=O)[C@H](CCCN=C(N)N)NC(=O)[C@@H]1CCCN1C(=O)[C@@H]1CSSC2(CCCCC2)CC(=O)N[C@H](Cc2ccccc2)C(=O)N[C@@H](Cc2ccccc2)C(=O)N[C@@H](CC2CCCCC2)C(=O)N[C@@H](CC(N)=O)C(=O)N1
ED [1]: 9 nM/kg
ED ratio [9]: 2
Kb [2]: 0.0166 µM
ED [3]: 4.6 nM/kg
Kb [5]: 0.2 µM
Kb [8]: 0.0257 µM
Kb [7]: 0.0646 µM

C[C@@H](O)[C@@H]1NC(=O)[C@H](Cc2ccccc2)NC(=O)[C@@H](Cc2ccccc2)NC(=O)CC2(CCCCC2)SSC[C@@H](C(=O)N2CCC[C@H]2C(=O)N[C@@H](CCCN=C(N)N)C(=O)NCC(N)=O)NC(=O)[C@H](CC(N)=O)NC1=O
ED [1]: 2.9 nM/kg
ED ratio [9]: 1.7
Kb [2]: 0.00912 µM
ED ratio [10]: 1.9
ED [3]: 1.7 nM/kg
Kb [4]: 0.0447 µM
Kb [5]: 0.0417 µM
ED [6]: 3.2 nM/kg
Kb [8]: 0.00977 µM
Kb [7]: 0.024 µM

CC(C)C[C@@H]1NC(=O)[C@H](Cc2ccccc2)NC(=O)[C@@H](Cc2ccccc2)NC(=O)CC2(CCCCC2)SSC[C@@H](C(=O)N2CCC[C@H]2C(=O)N[C@@H](CCCN=C(N)N)C(=O)NCC(N)=O)NC(=O)[C@H](CC(N)=O)NC1=O
ED [1]: 1.3 nM/kg
ED ratio [9]: 0.02
ED [3]: 66 nM/kg
Kb [5]: 0.02 µM
Kb [8]: 0.0132 µM
Kb [7]: 0.851 µM

CCC[C@@H]1NC(=O)[C@H](Cc2ccccc2)NC(=O)[C@@H](Cc2ccccc2)NC(=O)CC2(CCCCC2)SSC[C@@H](C(=O)N2CCC[C@H]2C(=O)N[C@@H](CCCN=C(N)N)C(=O)NCC(N)=O)NC(=O)[C@H](CC(N)=O)NC1=O
ED [1]: 1.4 nM/kg
ED ratio [9]: 0.2
Kb [2]: 0.00933 µM
ED [3]: 6.9 nM/kg
Kb [5]: 0.0186 µM
Kb [8]: 0.0191 µM
Kb [7]: 0.102 µM

CC[C@H](C)[C@@H]1NC(=O)[C@H](Cc2ccccc2)NC(=O)[C@@H](Cc2ccccc2)NC(=O)CC2(CCCCC2)SSC[C@@H](C(=O)N2CCC[C@H]2C(=O)N[C@@H](CCCN=C(N)N)C(=O)NCC(N)=O)NC(=O)[C@H](CC(N)=O)NC1=O ([dF]FINCPRG-NH2; linker N-5 via X1)
ED [1]: 0.99 nM/kg
ED ratio [9]: 2.2
Kb [2]: 0.00912 µM
ED ratio [10]: 13
ED [3]: 0.46 nM/kg
Kb [4]: 0.0776 µM
Kb [5]: 0.0138 µM
ED [6]: 5.8 nM/kg
Kb [8]: 0.00646 µM
Kb [7]: 0.00575 µM

C[C@@H]1NC(=O)[C@H](Cc2ccccc2)NC(=O)[C@@H](Cc2ccccc2)NC(=O)CC2(CCCCC2)SSC[C@@H](C(=O)N2CCC[C@H]2C(=O)N[C@@H](CCCN=C(N)N)C(=O)NCC(N)=O)NC(=O)[C@H](CC(N)=O)NC1=O
ED [1]: 1.9 nM/kg
ED ratio [9]: 0.9
Kb [2]: 0.0209 µM
ED [3]: 2.2 nM/kg
Kb [5]: 0.0282 µM
Kb [8]: 0.0186 µM
Kb [7]: 0.0302 µM

NC(=O)CNC(=O)[C@H](CCCN=C(N)N)NC(=O)[C@@H]1CCCN1C(=O)[C@@H]1CSSC2(CCCCC2)CC(=O)N[C@H](Cc2ccccc2)C(=O)N[C@@H](Cc2ccccc2)C(=O)N2CCC[C@H]2C(=O)N[C@@H](CC(N)=O)C(=O)N1
ED [11]: Partial agonist
Kb [2]: 1.74 µM
ED [12]: Partial agonist
Kb [8]: 3.72 µM

NC(=O)CNC(=O)[C@H](CCCN=C(N)N)NC(=O)[C@@H]1CCCN1C(=O)[C@@H]1CSSC2(CCCCC2)CC(=O)N[C@H](Cc2ccccc2)C(=O)N[C@@H](Cc2ccccc2)C(=O)N[C@@H](Cc2ccc(O)cc2)C(=O)N[C@@H](CC(N)=O)C(=O)N1
ED [1]: 22 nM/kg
ED ratio [9]: 0.12
Kb [2]: 0.0209 µM
ED [3]: ~178 nM/kg
Kb [5]: 0.263 µM
Kb [8]: 0.0372 µM
Kb [7]: ~2.69 µM

NC(=O)CC[C@@H]1NC(=O)[C@H](Cc2ccccc2)NC(=O)[C@@H](Cc2ccccc2)NC(=O)CC2(CCCCC2)SSC[C@@H](C(=O)N2CCC[C@H]2C(=O)N[C@@H](CCCN=C(N)N)C(=O)NCC(N)=O)NC(=O)[C@H](CC(N)=O)NC1=O [listing 2 of 2 here]
ED [1]: 0.3 nM/kg
ED ratio [9]: 0.07
ED ratio [10]: 0.9
ED [3]: 4.3 nM/kg
ED [6]: 4 nM/kg

CCCC[C@@H]1NC(=O)[C@H](Cc2ccccc2)NC(=O)[C@@H](Cc2ccccc2)NC(=O)CC2(CCCCC2)SSC[C@@H](C(=O)N2CCC[C@H]2C(=O)N[C@@H](CCCN=C(N)N)C(=O)NCC(N)=O)NC(=O)[C@H](CC(N)=O)NC1=O
ED [1]: 2.1 nM/kg
ED ratio [9]: 0.4
Kb [2]: 0.0288 µM
ED [3]: 5.6 nM/kg
Kb [5]: 0.0302 µM
Kb [8]: 0.0166 µM
Kb [7]: 0.0759 µM

NC(=O)CNC(=O)[C@H](CCCN=C(N)N)NC(=O)[C@@H]1CCCN1C(=O)[C@@H]1CSSC2(CCCCC2)CC(=O)N[C@H](Cc2ccccc2)C(=O)N[C@@H](Cc2ccccc2)C(=O)NCC(=O)N[C@@H](CC(N)=O)C(=O)N1
ED [1]: 11 nM/kg
ED ratio [9]: 0.11
Kb [2]: 0.0174 µM
ED [3]: 97 nM/kg
Kb [5]: 0.162 µM
Kb [8]: 0.0468 µM
Kb [7]: 1.41 µM

NC(=O)CNC(=O)[C@H](CCCN=C(N)N)NC(=O)[C@@H]1CCCN1C(=O)[C@@H]1CSSC2(CCCCC2)CC(=O)N[C@H](Cc2ccccc2)C(=O)N[C@@H](Cc2ccccc2)C(=O)N[C@@H](Cc2ccccc2)C(=O)N[C@@H](CC(N)=O)C(=O)N1
ED [1]: 25 nM/kg
ED ratio [9]: 0.5
Kb [2]: 0.0269 µM
ED [3]: 65 nM/kg
Kb [5]: 0.355 µM
Kb [8]: 0.0214 µM
Kb [7]: 0.851 µM

— ChEMBL document CHEMBL1122393, “Potent antagonists of the antidiuretic responses to arginine-vasopressin based on modifications of [1-(beta-mercapto-beta,beta-cyclopentamethylenepropionic acid),2-D- phenylalanine,4-valine]arginine-vasopressin at position 4” (J Med Chem, 1983)
